Measurements gathered from unrelated publications.
Protocols differ between the studies behind these lines.
Target: Dual specificity protein kinase CLK1 (CLK1, Homo sapiens, UniProt P49759)

SMILES | test | conditions | endpoint | value
O=C(NC[C@@H]1[C@H]2CN(C(=O)OCc3cc(C(F)(F)F)cc(C(F)(F)F)c3)C[C@@H]12)c1ccc2[nH]nnc2c1 | cell-free assay, competition with immobilised ligand | 1 µM | remaining binding | 87%
CCN(CC)CCNC(=O)c1c(C)[nH]c(/C=C2\C(=O)Nc3ccc(F)cc32)c1C | cell-free assay | 0.5 µM | remaining signal | 23.3%
COc1cc2ncnc(Nc3ccc(Oc4ccccc4)cc3C)c2cc1OC | enzyme activity, inhibitor | 1 µM | inhibition | 3%
O=C(O)c1cc(-c2ccc(C3CCNCC3)cc2)c2ccc(-c3ccc(C(F)(F)F)cc3)cc2c1 | cell-free assay, competition with immobilised ligand | 1 µM | remaining binding | 100%
CC(C)(O)[C@H]1CC[C@H](Nc2ccc3ncc(-c4cccc(C(F)(F)F)c4)n3n2)CC1 | enzyme activity, inhibitor | 1 µM | remaining activity | 8.45%
CCc1ccccc1C(=O)Nc1n[nH]c2c(C)c(F)c(C3C(C#N)=C(C)N(C)C(C)=C3C#N)cc12 | cell-free assay, competition with immobilised ligand | 1 µM | remaining binding | 84%
CC/C(=N\NC(=O)NCc1cccc(O)c1)c1ccc(O)c(C)c1O | enzyme activity, inhibitor | 0.1 µM | inhibition | 0.7%
CN1CC(Oc2cnc(C#N)cc2-c2ccn3nc(NC(=O)C4CC4)cc3c2)C1 | enzyme activity, inhibitor | 1 µM | inhibition | -3%
O=C(Nc1cnn(-c2csc(C(=O)NC3COC3)c2)c1)Nc1ccccc1Cl | enzyme activity, inhibitor | 5 µM | remaining activity | 81%
Cc1ccc(C(=O)Nc2ccc(CN3CCN(C)CC3)c(C(F)(F)F)c2)cc1C#Cc1cnc2cccnn12 | enzyme activity, inhibitor | 23.5 nM | remaining activity | 38%
Cc1cc(NC(=O)c2cccc3cc(-c4cccc5[nH]nc(N)c45)ccc23)ccc1F | enzyme activity, inhibitor | 0.1 µM | activity vs control | 97%
COc1cc2c(Nc3ccc(Br)cc3F)ncnc2cc1OCC1CCN(C)CC1 | cell-free assay | 0.5 µM | remaining signal | 105%
CNC(=O)Nc1ccc2c(c1)CC[C@@]21OC(=O)N(CC(=O)N(Cc2ccc(F)cc2)[C@@H](C)C(F)(F)F)C1=O | cell-free assay, competition with immobilised ligand | 1 µM | remaining binding | 69%
O=C1NC(=O)c2cc(Nc3ccc(F)cc3)c(Nc3ccc(F)cc3)cc21 | cell-free assay | 0.5 µM | remaining signal | 102%
Cn1cncc1C1=CN(c2ncnc3[nH]cnc23)CCS1 | enzyme activity, inhibitor, radiometric | 2 µM | inhibition | 97.3%
Cc1nc(Cc2cccc(C(F)(F)F)c2)sc1-c1ccc(C(N)=O)nc1 | cell-free assay, competition with immobilised ligand | 1 µM | remaining binding | 83%
COc1cc2nccc(Oc3ccc(NC(=O)Nc4ccc(F)cc4F)c(F)c3)c2cc1OC | thermal stability, DSF | 10 µM | ΔTm | 5 to 10 °C
Cc1sc(C(=O)NC2COC2)cc1-n1cc(NC(=O)Nc2c(F)cccc2Cl)cn1 | enzyme activity, inhibitor | 10 µM | remaining activity | 98.4%
COc1cc(-c2cc(-c3ccc(N4CCNCC4)cc3)cnc2C)cc(OC)c1OC | enzyme activity, inhibitor | 1 µM | inhibition | 1%
CC(C)(C)c1nc(-c2cccc(NS(=O)(=O)c3c(F)cccc3F)c2F)c(-c2ccnc(N)n2)s1 | enzyme activity, inhibitor, radiometric | 1 µM | remaining activity | 89%
CNCc1ccccc1-c1csc([C@H](C)Nc2nc(C)nc3cc(OC)c(OC)cc23)c1 | cell-free assay, competition with immobilised ligand | 1 µM | remaining binding | 95%
N#CCCc1ccc2c(c1)-c1[nH]c3ccc([N+](=O)[O-])cc3c1CC(=O)N2 | cell-free assay | 0.5 µM | remaining signal | 99.6%
